Screening data from PubChem BioAssay.
PostGolgi yeast: phenotypic screen on post-Golgi transport, primary screen; inhibition, % at 10 µM; AID 739, 2007; 98,000 tested, 0.9% active; post-Golgi transport phenotypic cell assay;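 further: yeast cells grown in 1536-well plates; yeast grown about 18 h at 30C before absorbance read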
PostGolgi ctrl: growth inhibition of yeast control strain, primary screen, counter-screen for post-Golgi transport modulator project; efflux-deficient yeast background strain, growth absorbance A615, 16 h; inhibition, % at 10 µM; 98,000 tested, 5% active; AID 738, 2007
Her2 expr inh: inhibitors of Her2 protein expression, primary screen, SKBR-3 cells, AlphaScreen, 66K library; Receptor tyrosine-protein kinase erbB-2 (Homo sapiens), P04626; SKBR-3 HER2 protein level, 18-24 h; stronger effect = lower value; HER2 level % of control, % at 10 µM; 65,000 tested, 0.69% active;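 active means HER2 level under 5% of the carrier-only control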
Ecoli WT expand: growth inhibitors of wild-type E. coli, primary screen, strain BW25113, expanded library, OD600 | 98,000 tested, 0.15% active | growth inhibition, % at 100 µM | OD600 absorbance;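 active means growth inhibition above about 50% at one test dose, limit read from the data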;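 further: growth measured after 20 h incubation at 37 °C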
Ecoli tolC: growth inhibitors of E. coli tolC mutant, primary screen, strain BW25113 ΔtolC::kan, 384-well; OD615; growth inhibition, % at 10 µM (by protocol); AID 573, 2007; 65,000 tested, 2.2% active;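 active means growth inhibition at or above a cutoff equal to the mean over every tested compound plus 3 SD, cut at about 60% in these data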;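 further: growth measured after 20 h incubation at 37 °C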
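Test system: tolC-deleted E. coli BW25113; medium: LB with kanamycin 50 µg/mL; compound: single-point testing at 10 µM; incubation: 20 h compound exposure of bacteria at 37 °C; signal: OD at 615 nm; evaluation: growth inhibition in percent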
Of the large screens only hits and unclear results are named; the others gave an inactive call. Compounds with a hit are over-represented: about 6.6% of the library has one in this group of screens. Unless noted, no stated cut-off is given here; in the data, active means inhibition above about 30%; inactive means the rest.

COc1ccc(C2CC(=O)C(C=NCCCN3CCOCC3)=C(O)C2)cc1 (configuration not stated)	PostGolgi ctrl 38.6
COc1cc(-c2nnc(-c3ccco3)o2)ccc1OCc1ccccc1	Ecoli tolC 96.1
CC1CCC(NC(=O)CC2Oc3ccccc3NC2=O)CC1 (configuration not stated)	none
COc1ccc(-n2ncc3c(N(C)C4CCCCC4)ncnc32)cc1	Ecoli tolC 76 (no result: PostGolgi yeast, PostGolgi ctrl, Ecoli WT expand)
O=C(CCCN1C(=O)c2ccccc2C1=O)Oc1ccc(F)cc1	PostGolgi ctrl 38
O=C(COC(=O)CC1CC2CCC1C2)NC(=O)NCc1ccco1 (configuration not stated)	none (no result: Her2 expr inh, Ecoli tolC)
CCOC(=O)c1c(C(C)(C)C)oc2ccc(O)cc12	PostGolgi ctrl 52.4 (no result: Her2 expr inh, Ecoli tolC)
COC(=O)CNC(=O)CNC(=O)c1nn(-c2ccc(OC)c(Cl)c2)c(=O)c2ccccc12	PostGolgi ctrl 35 (no result: Her2 expr inh, Ecoli tolC)
COc1ccc(-n2c(O)cnc2Nc2nc(C)cc(C)n2)cc1OC	PostGolgi ctrl 32 (no result: Her2 expr inh, Ecoli tolC)
CC(=O)OC(/C(O)=C(\C#N)c1nc2ccccc2[nH]1)c1ccccc1 (configuration not stated)	none
O=C(Nc1ccc(N2CCCC2)c(Cl)c1)c1ccco1	none (no result: PostGolgi yeast, PostGolgi ctrl, Ecoli WT expand)
Cc1ccc(Cn2c(N3CCCCCC3)nc3c2c(=O)[nH]c(=O)n3C)cc1	PostGolgi ctrl 43.4
COc1cc(-c2nnc(SCC(=O)Nc3cc(C)on3)n2C)cc(OC)c1O	none
O=C1CC(c2ccccc2)Cc2nc(N3CCc4ccccc4C3)ncc21 (configuration not stated)	PostGolgi ctrl 46 (no result: Her2 expr inh, Ecoli tolC)
O=C1Nc2ccccc2C1=Nc1ccc(-c2nnc3n2CCCCC3)cc1	none
CCCCn1c(-c2cccs2)nc2nc3ccccc3nc21	PostGolgi ctrl 31 (no result: Her2 expr inh, Ecoli tolC)
Cc1ccccc1OCCNC(=O)CNC(=O)c1ccccc1O	none
Cc1cc(NCCCN2CCOCC2)n2ncc(-c3ccc(Cl)cc3)c2n1	PostGolgi yeast 85, PostGolgi ctrl 31
Cc1oc2c(CN3CCCC3)c(O)ccc2c(=O)c1-c1ccc(Cl)cc1	none
COc1ccc(-c2c3c(=O)n(C)c(=O)n(C)c3c3nnc4ccccc4n23)cc1	none (no result: PostGolgi yeast, PostGolgi ctrl, Ecoli WT expand)
CCOc1ccccc1NC(=O)C1CCCCN1S(=O)(=O)c1ccc(F)cc1 (configuration not stated)	none (no result: Her2 expr inh, Ecoli tolC)
CC(C)OC(=O)c1nnn(-c2nonc2N)c1CN1CCc2ccccc2C1	PostGolgi ctrl 47
CC12CCCCC1(O)[N+](=O)C1=C(CCCC1)N2[O-] (configuration not stated)	Her2 expr inh -17.4
c1cnc(-c2nnc3n2CCCCC3)cn1	Her2 expr inh -16.0
O=C(Oc1c(Cl)cc(Cl)c2cccnc12)c1ccco1	PostGolgi ctrl 31, Ecoli WT expand 100 (no result: Her2 expr inh, Ecoli tolC)
O=C(C1CCCN(S(=O)(=O)c2cccc3nonc23)C1)N1CCN(c2cccc(Cl)c2)CC1 (configuration not stated)	PostGolgi ctrl 45 (no result: Her2 expr inh, Ecoli tolC)
O=C(Nc1nc(-c2ccccc2)cs1)c1cccs1	Ecoli tolC 98
COc1cc2cc(C(c3nnnn3C3CCCC3)N(C)C3CCCCC3)c(=O)[nH]c2cc1OC (configuration not stated)	none
O=C(CSc1nn(-c2ccc(F)cc2)c(=S)s1)N1CCN(C(=O)c2ccco2)CC1	none
CCN1CCN(c2ncnc3c2nnn3Cc2ccccc2)CC1	none
Nc1c(C(=O)NCc2ccc(Cl)cc2)sc2nc3c(c(C(F)(F)F)c12)CCC3	none (no result: Her2 expr inh, Ecoli tolC)
COc1ccc(NC(=O)c2cc([N+](=O)[O-])nn2Cc2ccccc2)c(C)c1	none (no result: Her2 expr inh, Ecoli tolC)
O=S(=O)(c1ccc(F)cc1)N1CCC(N2CCCCCC2)CC1	none (no result: Her2 expr inh, Ecoli tolC)
CCOC(=O)CSC1=C(C#N)C(c2ccccc2)C(C(C)=O)=C(C)N1 (configuration not stated)	none
Cc1onc(-c2c(Cl)cccc2Cl)c1C(=O)NCC1CCCO1 (configuration not stated)	none
Cc1cccc2sc(NC(=O)CNS(=O)(=O)c3ccc(Br)s3)nc12	none
CCCc1c(C(=O)OCC)[nH]c2c1C(=O)CCC2	none
CC(NC(=O)Nc1nnc(C(F)(F)F)s1)(C(F)(F)F)C(F)(F)F	Ecoli WT expand 71
CCCc1c(CC)c(=N)c2ccccc2n1C	none
Cc1cc2c3c(c1)C1(SCC(=O)N1c1ccc(F)cc1)C(=O)N3C(C)(C)CC2C (configuration not stated)	PostGolgi ctrl 33 (no result: Her2 expr inh, Ecoli tolC)
CCOC(=O)c1ccc(N2C(=O)c3n[nH]c(C)c3C2c2ccc(OC)cc2OC)cc1 (configuration not stated)	Ecoli tolC 68 (no result: PostGolgi yeast, PostGolgi ctrl, Ecoli WT expand)
C=CCc1c(C)nc(SCc2nc3ccccc3c(=O)[nH]2)[nH]c1=O	Ecoli tolC 100
CC(=O)C1=C(C)NC(SCC(=O)c2ccc(Cl)cc2Cl)=C(C#N)C1c1ccco1 (configuration not stated)	PostGolgi ctrl 34
